We go through nine compounds from PubChem BioAssay AID588751 (Vanderbilt Specialized Chemistry Center, 2011).

Sequence of Muscarinic acetylcholine receptor M4 (Rattus norvegicus) (P08485 whole entry, looked up): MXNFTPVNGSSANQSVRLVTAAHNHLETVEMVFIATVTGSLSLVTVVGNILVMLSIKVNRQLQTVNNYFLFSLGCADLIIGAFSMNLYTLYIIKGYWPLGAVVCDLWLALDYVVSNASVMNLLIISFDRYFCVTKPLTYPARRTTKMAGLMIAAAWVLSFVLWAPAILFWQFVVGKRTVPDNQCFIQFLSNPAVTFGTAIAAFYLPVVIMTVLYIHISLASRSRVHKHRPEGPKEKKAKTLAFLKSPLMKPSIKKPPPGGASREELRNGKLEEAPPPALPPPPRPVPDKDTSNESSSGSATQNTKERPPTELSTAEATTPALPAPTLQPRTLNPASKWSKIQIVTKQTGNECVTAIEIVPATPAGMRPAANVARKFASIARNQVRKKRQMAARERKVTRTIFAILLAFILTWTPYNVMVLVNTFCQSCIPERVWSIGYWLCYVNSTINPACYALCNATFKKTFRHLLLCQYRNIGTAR

The experiment concerns the target Muscarinic acetylcholine receptor M4 (Rattus norvegicus) (UniProt P08485). In words: ACh potentiation at rat M4, late-stage follow-up, counter-screen for M4 PAM project, CHO Gqi5 cells, calcium (AID 588751). The note with it: calcium fluorescence, ACh EC20. In outline:
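Test system: CHO cells stably co-expressing rat M4 receptor and chimeric Gqi5. Also added: acetylcholine at EC20, then acetylcholine at EC80. Dosing: compound concentration-response series, 0.3% DMSO final. Incubation: 144 s compound, 86 s between ACh additions, 37 °C. Technique: kinetic calcium fluorescence with Fluo-4 dye.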
Take `Cc1nc2sc(C(=O)NCCc3ccncc3)c(N)c2c(C)c1Cl`: the EC50 is 229 nM. Take `Cc1nc2sc(C(=O)NC3CC3)c(N)c2c(C)c1Cl`: the EC50 is 151 nM. As for `Cc1nc2sc(C(=O)NCc3nccs3)c(N)c2c(C)c1Cl`, the EC50 is 187 nM.

Regarding `Cc1nc2sc(C(=O)NCc3ccc4c(c3)OCO4)c(N)c2c(C)c1Cl`, the EC50 is 61.6 nM. As for `Cc1nc2sc(C(=O)NCc3ccncn3)c(N)c2c(C)c1Cl`, the EC50 was 527 nM. The result for `Cc1nc2sc(C(=O)NCc3cccc(F)c3F)c(N)c2c(C)c1Cl` reads 114 nM; that for `Cc1nc2sc(C(=O)NCc3ccncc3)c(N)c2c(C)c1Cl`, 173 nM. In the case of `Cc1nc2sc(C(=O)NCc3ccccc3)c(N)c2c(C)c1Cl` it was 126 nM; in that of `Cc1nc2sc(C(=O)NCc3cccnc3)c(N)c2c(C)c1Cl`, 272 nM.
